This note sets out measurements from ChEMBL document CHEMBL1914331, “N-O chemistry for antibiotics: discovery of N-alkyl-N-(pyridin-2-yl)hydroxylamine scaffolds as selective antibacterial agents using nitroso Diels-Alder and ene chemistry” (J Med Chem, 2011).

Where only a bound is given, the exact number is not on record here.

One data set has as its system Micrococcus luteus. Briefly: Antimicrobial activity against Micrococcus luteus ATCC 10240 after 24 hrs by Kirby-Bauer agar diffusion assay. It counts as functional. A digest of the protocol:
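Modified Kirby-Bauer well diffusion. Overnight LB cultures (18–24 h) were standardized in 0.9% saline to 0.5 McFarland and mixed into melted MHII agar at 47–50 °C, giving ~5×10³ CFU/mL. 9 mm wells received 50 µL of 2.0 mM compound in 10:1 MeOH:DMSO. Plates were incubated 24 h at 37 °C, then growth-inhibition zone diameter was measured (mm) by caliper.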
(Agar diffusion results depend on both activity and mobility in agar.)

The subject of a further data set is MCF7. Briefly: Cytotoxicity against human MCF7 cells. It counts as cell-based.
The next data set relates to PC-3. Briefly: Cytotoxicity against human PC3 cells. It counts as cell-based.
The test system of the next data set is HeLa. As to the kind of experiment: Cytotoxicity against human HeLa cells. It counts as cell-based.

In the case of `Cc1ccnc(N=O)c1`, the “diameter of the inhibition zone (DIZ)” value with Micrococcus luteus is on record as “<=14 mm”. The Activity entry with MCF7, with PC-3 and in the data set on HeLa was “Non-toxic” each time.

Regarding `C=C(C)C(C)(C)N(O)c1cc(C)on1`, in the data set on Micrococcus luteus, the “diameter of the inhibition zone (DIZ)” value was >14 mm. In addition, the Activity result in the data set with MCF7, in the data set with PC-3 and in the data set on HeLa was “Non-toxic” in each case.

For the compound `CC(C)(C)OC(=O)NO`, the “diameter of the inhibition zone (DIZ)” value in the data set with Micrococcus luteus is recorded as “<=14 mm”. Moreover, the Activity result in the data set on MCF7, in the data set on PC-3 and with HeLa was “Non-toxic” each time.

As for `C[C@H](NC(=O)OC(C)(C)C)C(=O)NO`, the “diameter of the inhibition zone (DIZ)” value in the data set with Micrococcus luteus is “<=14 mm”. Moreover, the Activity entry in the data set on MCF7, with PC-3 and in the data set with HeLa was “Non-toxic” throughout.

For the compound `CC(C)C[C@H](NC(=O)OC(C)(C)C)C(=O)NO`, in the data set on Micrococcus luteus, the “diameter of the inhibition zone (DIZ)” value is on record as “<=14 mm”. The Activity entry in the data set with MCF7, in the data set on PC-3 and in the data set with HeLa was “Non-toxic” each time.

As for `Cc1cccc(N=O)n1`, in the data set with Micrococcus luteus, the “diameter of the inhibition zone (DIZ)” value is reported as “<=14 mm”. In addition, the Activity result in the data set with MCF7, in the data set with PC-3 and in the data set with HeLa was “Non-toxic” each time.

Consider `O=Nc1ccccn1`, for which the “diameter of the inhibition zone (DIZ)” value in the data set with Micrococcus luteus is listed as “<=14 mm”. Moreover, the Activity entry in the data set with MCF7, in the data set with PC-3 and in the data set with HeLa was “Non-toxic” in each case.

On to `CCc1cccc(N=O)n1`, for which, in the data set on Micrococcus luteus, the “diameter of the inhibition zone (DIZ)” value is “<=14 mm”. In addition, the Activity result in the data set on MCF7, with PC-3 and in the data set with HeLa was “Non-toxic” throughout.

Turning to `Cc1cccnc1N=O`, the “diameter of the inhibition zone (DIZ)” value with Micrococcus luteus was “<=14 mm”. In addition, the Activity entry in the data set with MCF7, in the data set on PC-3 and with HeLa was “Non-toxic” in each case.

On to `O=Nc1ccc(Cl)cn1`, for which, in the data set on Micrococcus luteus, the “diameter of the inhibition zone (DIZ)” value is “<=14 mm”. Moreover, the Activity result in the data set with MCF7, with PC-3 and with HeLa was “Non-toxic” in each case.

Turning to `O=Nc1ccc(Br)cn1`, the “diameter of the inhibition zone (DIZ)” value in the data set with Micrococcus luteus is “<=14 mm”. The Activity result in the data set with MCF7, with PC-3 and with HeLa was “Non-toxic” throughout.

In the case of `O=Nc1ccc(I)cn1`, in the data set with Micrococcus luteus, the “diameter of the inhibition zone (DIZ)” value was “<=14 mm”. Further, the Activity entry with MCF7, in the data set with PC-3 and in the data set with HeLa was “Non-toxic” throughout.

In the case of `O=Nc1ncc(Cl)cc1Cl`, in the data set on Micrococcus luteus, the “diameter of the inhibition zone (DIZ)” value is reported as “<=14 mm”. Moreover, the Activity entry with MCF7, with PC-3 and in the data set on HeLa was “Non-toxic” each time.

As to `Cc1nc(N=O)ccc1Br`, the “diameter of the inhibition zone (DIZ)” value in the data set with Micrococcus luteus is reported as “<=14 mm”. Further, the Activity result in the data set on MCF7, in the data set on PC-3 and in the data set with HeLa was “Non-toxic” throughout.

As for `O=Nc1ncc(C(F)(F)F)cc1Cl`, the “diameter of the inhibition zone (DIZ)” value in the data set with Micrococcus luteus is on record as “<=14 mm”. The Activity result in the data set on MCF7, in the data set on PC-3 and in the data set with HeLa was “Non-toxic” in each case.

As for `O=Nc1ccc2ccccc2n1`, in the data set on Micrococcus luteus, the “diameter of the inhibition zone (DIZ)” value was “<=14 mm”. Besides, the Activity result in the data set with MCF7, in the data set on PC-3 and with HeLa was “Non-toxic” throughout.

As for `Cc1cc(N=O)no1`, the “diameter of the inhibition zone (DIZ)” value with Micrococcus luteus is recorded as “<=14 mm”. Moreover, the Activity result in the data set with MCF7, with PC-3 and in the data set on HeLa was “Non-toxic” in each case.

Turning to `CC(C)(C)O[C@@H]1C=CC[C@H]1N(O)c1ccc(Cl)cn1`, in the data set with Micrococcus luteus, the “diameter of the inhibition zone (DIZ)” value was >14 mm. Further, the Activity entry with MCF7, with PC-3 and in the data set with HeLa was “Non-toxic” each time.

Consider `C=C(CN(O)c1cc(C)on1)c1ccccc1`, for which, in the data set on Micrococcus luteus, the “diameter of the inhibition zone (DIZ)” value is >14 mm. The Activity entry in the data set on MCF7, in the data set with PC-3 and with HeLa was “Non-toxic” each time.

Regarding `COc1ccc(CON(C)c2ccccn2)cc1`, in the data set with Micrococcus luteus, the “diameter of the inhibition zone (DIZ)” value is “<=14 mm”. The Activity result with MCF7, with PC-3 and in the data set on HeLa was “Non-toxic” in each case.

Regarding `CCCN(OCc1ccc(OC)cc1)c1ccccn1`, the “diameter of the inhibition zone (DIZ)” value with Micrococcus luteus is “<=14 mm”. Also, the Activity result with MCF7, in the data set on PC-3 and in the data set with HeLa was “Non-toxic” each time.

As for `CCCCCCN(OCc1ccc(OC)cc1)c1ccccn1`, the “diameter of the inhibition zone (DIZ)” value in the data set with Micrococcus luteus is “<=14 mm”. The Activity entry in the data set with MCF7, in the data set with PC-3 and in the data set on HeLa was “Non-toxic” in each case.

Regarding `COc1ccc(CON(CCc2ccccc2)c2ccccn2)cc1`, the “diameter of the inhibition zone (DIZ)” value with Micrococcus luteus is recorded as “<=14 mm”. Further, the Activity result with MCF7, in the data set on PC-3 and in the data set on HeLa was “Non-toxic” each time.

As for `C=CCN(OCc1ccc(OC)cc1)c1ccccn1`, the “diameter of the inhibition zone (DIZ)” value with Micrococcus luteus is given as “<=14 mm”. The Activity entry in the data set with MCF7, in the data set with PC-3 and with HeLa was “Non-toxic” throughout.

In the case of `COc1ccc(CON(Cc2cccc(Oc3ccccc3)c2)c2ccccn2)cc1`, in the data set on Micrococcus luteus, the “diameter of the inhibition zone (DIZ)” value is reported as “<=14 mm”. Further, the Activity entry with MCF7, in the data set on PC-3 and in the data set with HeLa was “Non-toxic” throughout.

For `COc1ccc(CON(Cc2ccc(C(F)(F)F)cc2)c2ccccn2)cc1`, the “diameter of the inhibition zone (DIZ)” value in the data set with Micrococcus luteus is given as “<=14 mm”. For the same compound, the Activity entry with MCF7, in the data set on PC-3 and in the data set on HeLa was “Non-toxic” each time.

With `COc1ccc(CON(Cc2ccc(OC(F)(F)F)cc2)c2ccccn2)cc1`, in the data set with Micrococcus luteus, the “diameter of the inhibition zone (DIZ)” value was “<=14 mm”. Further, the Activity result in the data set on MCF7, in the data set with PC-3 and in the data set with HeLa was “Non-toxic” each time.

For `COc1ccc(CON(Cc2ccccc2)c2cccnc2)cc1`, the Activity entry in the data set on MCF7, in the data set on PC-3 and with HeLa was “Non-toxic” each time.

On to `COc1ccc(CON(Cc2ccccc2)Cc2ccccn2)cc1`, for which the Activity entry in the data set with MCF7, in the data set with PC-3 and in the data set with HeLa was “Non-toxic” throughout.

`CC(C)(C)OC1C=C[C@@H](N(O)c2ccc(Cl)cn2)C1` (mixture of isomers): in the data set with Micrococcus luteus, the “diameter of the inhibition zone (DIZ)” value is listed as >14 mm. In addition, the Activity result with MCF7, in the data set on PC-3 and in the data set with HeLa was “Non-toxic” each time.

In the case of `CC(C)OC1C=C[C@@H](N(O)c2ccc(Cl)cn2)C1` (mixture of isomers), in the data set with Micrococcus luteus, the “diameter of the inhibition zone (DIZ)” value is listed as >14 mm. Besides, the Activity entry with MCF7, in the data set on PC-3 and in the data set on HeLa was “Non-toxic” in each case.

In the case of `COC1C=C[C@@H](N(O)c2ccc(Br)cn2)C1` (mixture of isomers), the “diameter of the inhibition zone (DIZ)” value with Micrococcus luteus is recorded as >14 mm. Also, the Activity entry with MCF7, in the data set on PC-3 and in the data set on HeLa was “Non-toxic” in each case.

For the compound `CC(C)OC1C=C[C@@H](N(O)c2ccc(Br)cn2)C1` (mixture of isomers), the “diameter of the inhibition zone (DIZ)” value in the data set with Micrococcus luteus is listed as >14 mm. For the same compound, the Activity entry in the data set with MCF7, in the data set on PC-3 and with HeLa was “Non-toxic” in each case.

Turning to `CC(C)(C)OC1C=C[C@@H](N(O)c2ccc(Br)cn2)C1` (mixture of isomers), the “diameter of the inhibition zone (DIZ)” value in the data set on Micrococcus luteus is reported as >14 mm. Also, the Activity entry in the data set with MCF7, with PC-3 and in the data set with HeLa was “Non-toxic” throughout.

For `COC1C=C[C@@H](N(O)c2cccc(C)n2)C1` (mixture of isomers), the “diameter of the inhibition zone (DIZ)” value in the data set with Micrococcus luteus is reported as >14 mm. Besides, the Activity entry with MCF7, in the data set on PC-3 and in the data set on HeLa was “Non-toxic” in each case.

For the compound `Cc1cccc(N(O)[C@@H]2C=CC(OC(C)C)C2)n1` (mixture of isomers), the “diameter of the inhibition zone (DIZ)” value with Micrococcus luteus is reported as >14 mm. Also, the Activity result with MCF7, in the data set on PC-3 and in the data set on HeLa was “Non-toxic” throughout.

Regarding `COC1C=C[C@@H](N(O)c2cc(C)on2)C1` (mixture of isomers), the “diameter of the inhibition zone (DIZ)” value in the data set with Micrococcus luteus is listed as >14 mm. Further, the Activity result with MCF7, with PC-3 and in the data set with HeLa was “Non-toxic” each time.

Turning to `Cc1cc(N(O)[C@@H]2C=CC(OC(C)(C)C)C2)no1` (mixture of isomers), the “diameter of the inhibition zone (DIZ)” value in the data set on Micrococcus luteus is >14 mm. For the same compound, the Activity entry in the data set with MCF7, with PC-3 and in the data set with HeLa was “Non-toxic” each time.

In the case of `C=C(C)C(C)N(O)C(=O)[C@H](C)NC(=O)OC(C)(C)C` (mixture of isomers), the “diameter of the inhibition zone (DIZ)” value with Micrococcus luteus is “<=14 mm”. The Activity result with MCF7, with PC-3 and in the data set on HeLa was “Non-toxic” in each case.

`O=C(Cc1ccccc1)N1OC2C=CC1C2` (racemic): the “diameter of the inhibition zone (DIZ)” value in the data set with Micrococcus luteus is recorded as “<=14 mm”. For the same compound, the Activity result with MCF7, in the data set with PC-3 and in the data set with HeLa was “Non-toxic” in each case.
